This note sets out measurements from ChEMBL document CHEMBL2429753, “Synthesis and chemical and biological comparison of nitroxyl- and nitric oxide-releasing diazeniumdiolate-based aspirin derivatives” (J Med Chem, 2013).

Active and inactive are the calls of the source. The rule behind the calls is not given here.

Series [1] can be described thus: Drug metabolism in guinea pig serum assessed as aspirin formation at 100 uM after 5 mins by HPLC analysis. It counts as ADME, cell-free, Cavia porcellus. The essentials:
(§1)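 Compound added at 100 μM final to 0.1 M phosphate buffer, pH 7.4, with 50 μM DTPA and 2% guinea pig serum, preheated to 37°C. Reaction followed over time by reversed-phase C18 HPLC with a water/acetonitrile gradient containing 0.1% formic acid. Products identified by co-elution with authentic standards.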

Series [2] is described as follows: Drug metabolism of the compound in PBS buffer at pH 10 after 90 mins by NMR spectroscopy. Type of series: physicochemical. To be noted: pH 10, 1.5 h.
Series [3] has as its system Rattus norvegicus. In words: Antiinflammatory activity in po dosed Sprague-Dawley rat assessed as inhibition of carrageenan-induced paw edema administered 1 hr prior to carrageenan challenge measured after 3 hrs. Type of series: functional. To be noted: read-out: ID50 (the source's name). The gist of the method: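 Rats 160-180 g (n = 3) given compound by gavage at 0.8 mmol/kg, suspended in 1% methyl cellulose in water; controls received vehicle. After 1 h, 100 μL of 1% carrageenan in 0.9% NaCl injected into the right hind paw. Paw volume read by plethysmometer at 0 and 3 h. ID50 taken from dose-response curves as the dose halving the control inflammatory response.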

The nature of series [4]: Prodrug activation in guinea pig serum assessed as HNO release at 100 uM at pH > 6 by electrochemical detection method. Also noted: species or system Cavia porcellus. The essentials: (§2)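 NO electrode equilibrated at room temperature in buffer of the chosen pH containing 50 μM DTPA and 2% guinea pig serum. Compound added at 100 μM (0.1% DMSO) and maximum current recorded; triplicate additions. HNO measured indirectly after adding 1 mM ferricyanide to oxidize it to NO. Mean ± SD, n = 3.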

The nature of series [5]: Half life of the compound at pH 7.4. It counts as physicochemical.
The nature of series [6]: Drug metabolism in guinea pig serum assessed as NONO-salicylate formation at 100 uM after 5 mins by HPLC analysis. It counts as ADME, cell-free, Cavia porcellus. The essentials:
as §1

Series [7] relates to A549. In words: Cellular uptake in human A549 cells assessed as HNO/NO release at 10 uM by fluorescence asay. It counts as ADME, cell-based. To be noted: a549, 10 µM. The essentials: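 A549 cells seeded at 60,000 per well and grown 4 h, then loaded with 10 μM DAF-FM diacetate in PBS for 75 min at 37°C and washed three times. Compound added at 10 μM final (prodrugs from DMSO stock, ionic NONOates from 10 mM NaOH stock). Fluorescence at 535 nm (excitation 485 nm) followed over time at 37°C. n = 2, six replicates per plate.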

Series [8] is described as follows: Prodrug activation in guinea pig serum assessed as HNO release at 100 uM at pH < 6 by electrochemical detection method. The arrangement: species or system Cavia porcellus. The essentials:
as §2

The subject of series [9] is HUVEC. In words: Cytotoxicity against human HUVEC cells up to 100 uM after 48 hrs by MTT assay. It counts as cell-based. The gist of the method: (§3)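 A549 cells in RPMI 1640 with 10% FBS, and HUVECs in endothelial growth medium, both at 37°C in 5% CO2. Seeded at 8,000-10,000 per well, grown overnight, then exposed to 0-200 μM for 48 h. MTT (10 μL of 2 mg/mL) added for 1 h at 37°C, formazan dissolved in DMSO and read at 550 nm. n = 3 for A549, n = 1 for HUVEC, each at least in triplicate.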

The nature of series [10]: Drug metabolism of the compound in PBS buffer assessed as aspirin formation. Type of series: physicochemical.
A short description of series [11]: Drug metabolism of the compound in PBS buffer assessed as salicylate formation at pH 10 by NMR spectroscopy. Type of series: physicochemical.
A short description of series [12]: Half life of the compound at pH 7.4 in presence of guinea pig serum. It counts as physicochemical.
Series [13] can be described thus: Prodrug conversion of the compound assessed as conversion of MbO2 to metMb at 250 uM by spectrophotometry. It counts as ADME. The essentials: (§4)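 MbO2 (50 μM) exposed to compound at 37°C in pH 7.4 buffer (50 μM DTPA), with or without 2% guinea pig serum and with or without 1 mM GSH. Formation of metMb followed spectrally at 30-900 s intervals for 800 s to 6 h. MbO2 autoxidation monitored separately every 600 s over 12 h. n = 3.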

A short description of series [14]: Prodrug conversion in guinea pig serum assessed as conversion of MbO2 to metMb at 50 uM by spectrophotometr. Type of series: ADME, Cavia porcellus. The gist of the method: as §4
Series [15] in a line: Drug metabolism of the compound in PBS buffer assessed as accumulation of DEA/NO at pH 10 by NMR spectroscopy. It counts as physicochemical.
Series [16] concerns Rattus norvegicus. Nature of the series: Toxicity in Sprague-Dawley rat assessed as stomach ulcer at 1.38 mmol/kg, po after 6 hrs relative to aspirin. It counts as organism-based. Particulars: in vivo. The gist of the method:
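Rats fasted 24 h with water allowed, then dosed orally at 1.38 mmol/kg in 1% methylcellulose vehicle; controls received vehicle. Killed by CO2 at 6 h. Stomachs examined under a magnifying glass and ulcers scored by number and size (1 mm = 1; 1-2 mm = 2; >2 mm = length in mm). Ulcer index = total ulcer length per stomach averaged over animals (n = 4).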

A short description of series [17]: Drug metabolism of the compound in PBS buffer assessed as accumulation of DEA/NO at pH 10 after 10 mins by NMR spectroscopy. It counts as physicochemical. Particulars: pH 10, 10 min.
Series [18] in a line: Drug metabolism of the compound in PBS buffer assessed as aspirin formation at pH 10 by NMR spectroscopy. It counts as physicochemical.
Series [19] has as its system A549. Nature of the series: Cytotoxicity against human A549 cells after 48 hrs by MTT assay. Type of series: functional, cell-based. Particulars: A549, 48 h. The gist of the method:
as §3

Series [20] is described as follows: Stability in mouse cardiomyocytes after 20 to 30 mins. To be noted: cardiomyocyte. It counts as ADME, cell-based.
Series [21] can be described thus: Cardioprotective effect in mouse cardiomyocytes assessed as myocyte contractility measured as sarcomere shortening at 500 uM relative to control. It counts as functional, cell-based. To be noted: Cardiomyocyte. The essentials:
(§5)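 Ventricular myocytes from wild-type mice aged 2-4 months, anesthetized with ip pentobarbital 100 mg/kg, superfused with compound at 500 μM. Sarcomere shortening imaged under 0.5 Hz field stimulation and length tracked by real-time Fourier transform. Relaxation taken as time from peak shortening to 50% relaxation. Ca2+ transients read by confocal microscopy after fluo-4/AM loading (20 μM, 30 min). n = 12 cells.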

Series [22] can be described thus: Prodrug conversion in guinea pig serum assessed as conversion of MbO2 to metMb at 100 uM by spectrophotometry. Type of series: ADME, Cavia porcellus. Particulars: 50 or 250 µM, in the assay text read “at 50 or 250 uM” for “at 100 uM”. The gist of the method:
as §4

Series [23] is described as follows: Drug metabolism of the compound in PBS buffer assessed as isopropanol formation at pH 10 by NMR spectroscopy. Type of series: physicochemical.
The target of series [24] is T1, Prostaglandin G/H synthase 2 (Homo sapiens) (UniProt P35354).
T1 sequence (whole entry): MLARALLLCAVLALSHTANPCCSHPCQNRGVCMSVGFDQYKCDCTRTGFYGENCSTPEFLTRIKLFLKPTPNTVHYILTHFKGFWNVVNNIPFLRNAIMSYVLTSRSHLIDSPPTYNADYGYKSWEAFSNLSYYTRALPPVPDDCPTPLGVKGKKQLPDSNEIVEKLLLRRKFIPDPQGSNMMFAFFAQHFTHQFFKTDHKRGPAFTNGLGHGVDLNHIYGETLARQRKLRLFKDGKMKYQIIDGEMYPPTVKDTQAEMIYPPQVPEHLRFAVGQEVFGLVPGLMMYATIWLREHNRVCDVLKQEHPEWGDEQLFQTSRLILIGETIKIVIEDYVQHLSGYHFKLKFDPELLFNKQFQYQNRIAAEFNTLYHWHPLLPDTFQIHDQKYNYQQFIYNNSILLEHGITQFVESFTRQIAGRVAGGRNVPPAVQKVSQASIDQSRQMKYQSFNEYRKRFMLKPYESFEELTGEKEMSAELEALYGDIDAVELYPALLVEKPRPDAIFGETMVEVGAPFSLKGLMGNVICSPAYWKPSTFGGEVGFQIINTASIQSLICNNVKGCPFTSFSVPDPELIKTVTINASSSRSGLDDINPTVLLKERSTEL
In words: Inhibition of COX-2 mediated PGE2 production in human A549 cells at 25 to 50 uM after 24 hrs by EIA. It counts as cell-based. The essentials: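 A549 cells seeded at 50,000 per well and grown 12 h, then treated with 25 or 50 μM (0.1% DMSO) for 24 h at 37°C. PGE2 in the supernatant measured by competitive AChE-tracer EIA: overnight incubation at 4°C, Ellman's reagent development, […]. Run in triplicate.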

The nature of series [25]: Drug metabolism of the compound in PBS buffer assessed as salicylate formation at pH 7.4. It counts as physicochemical.
Series [26] can be described thus: Drug metabolism of the compound in PBS buffer assessed as acetate formation at pH 10 by NMR spectroscopy. It counts as physicochemical.
Series [27] has as its target Glyceraldehyde-3-phosphate dehydrogenase (Homo sapiens) (UniProt P04406). In words: Inhibition of GAPDH in human A549 cells at 100 uM after 1 hr by fluorescence assay. Type of series: cell-based. The essentials: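 A549 cells seeded at 30,000 per well, grown overnight and treated with 100 μM for 1 h at 37°C. Cells lysed 20 min at 4°C in KAlert buffer. Lysate mixed with KAlert mastermix and GAPDH activity read as fluorescence at 570 nm (excitation 540 nm). Mean ± SD of triplicate; one-way ANOVA against control.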

Series [28] can be described thus: Drug metabolism of the compound in PBS buffer assessed as formaldehyde formation at pH 10 by NMR spectroscopy. It counts as physicochemical.
Series [29] is described as follows: Cardioprotective effect in mouse cardiomyocytes assessed as reduction in time required for half relaxation from peak shortening at 500 uM relative to control. Particulars: Cardiomyocyte. Type of series: functional, cell-based. The arrangement: scale not given: the % may be the effect or the level left. The gist of the method: as §5
Series [30] can be described thus: Cardioprotective effect in mouse cardiomyocytes assessed as increase in whole calcium transient at 500 uM by confocal laser scanning microscopy relative to control. Type of series: functional, cell-based. To be noted: Cardiomyocyte. The gist of the method:
as §5

Series [31] has as its system Serum. Nature of the series: Drug metabolism in fetal bovine serum by HPLC analysis. It counts as ADME, cell-free, Bos taurus. Particulars: cattle.
The nature of series [32]: Half life of the compound. Type of series: physicochemical.
Series [33] is described as follows: Drug metabolism of the compound in guinea pig serum assessed as aspirin formation at 100 uM after 40 mins by HPLC analysis. Type of series: ADME, cell-free, Cavia porcellus. The essentials:
as §1

Series [34] is described as follows: Drug metabolism in guinea pig serum assessed as NONO-salicylate formation at 100 uM after 40 mins by HPLC analysis. Type of series: ADME, cell-free, Cavia porcellus. The essentials:
as §1

Chain of Glyceraldehyde-3-phosphate dehydrogenase (Homo sapiens) (P04406 2-335 limits assumed): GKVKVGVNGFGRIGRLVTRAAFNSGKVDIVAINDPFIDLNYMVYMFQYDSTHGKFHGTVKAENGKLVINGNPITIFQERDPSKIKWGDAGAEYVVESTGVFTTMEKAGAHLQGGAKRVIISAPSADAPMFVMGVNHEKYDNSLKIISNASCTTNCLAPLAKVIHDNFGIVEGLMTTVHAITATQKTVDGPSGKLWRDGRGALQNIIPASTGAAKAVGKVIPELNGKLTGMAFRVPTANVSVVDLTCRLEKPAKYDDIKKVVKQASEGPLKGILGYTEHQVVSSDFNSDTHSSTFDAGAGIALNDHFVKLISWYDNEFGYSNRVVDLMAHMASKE

With `CCN(CC)/[N+]([O-])=N/OCOC(=O)c1ccccc1OC(C)=O`, the Drug metabolism result in [1] is listed as “Active”; in [2], “Not Active”; in series [4], “Not Active”; in [6], “Active”; in [8], “Not Active”; in series [10], “Active”. The Drug metabolism entry in series [11], in series [13], in [14], in series [15], in series [17] and in series [18] was “Active” in each case. Also, the ED50 in [3] amounted to 169 mg/kg. The values for the half-life in [5] and in series [12] were 36 h and 13 min, respectively. The Drug uptake result in series [7] is on record as “Active”. Further, in series [9], the Activity entry is reported as “Non-toxic”. For the same molecule, the UI in series [16] is 0. In series [19], it took 135 µM to reach half-maximal inhibition (IC50).

As to `CC(=O)Oc1ccccc1C(=O)OCO/N=[N+](\[O-])NC(C)C`, the Drug metabolism result in [1] is listed as “Active”; in series [4], “Active”; in [6] it was “Active”; in series [22], “Active”; in series [23], “Active”; in [8], “Not Active”. Moreover, the Drug metabolism result in series [25], in series [26], in [28], in series [11], in series [13] and in series [31] was “Active” in each case. Further, the ED50 in series [3] turned out to be 121 mg/kg. Further, the Stability result in [20] is recorded as “Stable”. Besides, the values for the half-life in [5] and in series [12] were 7.5 h and 18 min, respectively. For the same molecule, the Activity in series [21] was 201%; in [9], “Non-toxic”; in series [29], 17%; in series [30] it was 24%. Moreover, the Drug uptake entry in [7] was “Active”. The inhibition entry in series [24] and in series [27] was “Active” each time. For the same molecule, the UI in [16] stood at 3.3. Besides, the IC50 in [19] is 90 µM.

Turning to `CC(C)N[N+]([O-])=N[O-].[Na+]`, in series [32], the half-life turned out to be 5.7 min.

Turning to `CC(C)N/[N+]([O-])=N/OCOC(=O)c1ccccc1O`, the Drug metabolism result in series [33] is “Active”.

In series [32], `CCN(CC)/[N+]([O-])=N/[O-].[Na+]` returned a half-life of 2.5 min.

As to `CC(=O)Oc1ccccc1C(=O)O` [ASPIRIN], the ED50 in series [3] stood at 129 mg/kg.

Regarding `CCN(CC)/[N+]([O-])=N/OCOC(=O)c1ccccc1O`, the Drug metabolism result in series [34] is on record as “Not Active”.
